From PMC13386513 (Journal of medicinal chemistry, 2025)

Key:
[1] = system: p-tau-treated SH-SY5Y cells; assay: Cytoprotective activity against p-tau, cell viability; assay type: cell-based, human; details: 0.5 μM p-tau overnight, compound 8 μM
How it was run: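 SH-SY5Y cells (passage 8–19; EMEM/F12, 10% FBS, 1% Pen-Strep) seeded 40,000/well in 24-well plates and grown overnight. Pretreated with test compound for 12 h, then exposed overnight to recombinant p-tau (E. coli BL21-expressed, heat-treated, TEV-cleaved). CCK-8 added for 2 h at 37 °C; OD read at 450 nm. Normalized to no-treatment mean; relative viability expressed against p-tau-only treatment.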

SH-SY5Y cells = assay: Cytotoxicity of the ligands alone, cell viability; assay type: cell-based; details: 8 μM
[2] = system: ATF4, CHOP, GADD34, TRB3 expression in SH-SY5Y cells; assay: qRT-PCR of ER stress-associated pro-apoptotic factors in p-tau-treated cells; assay type: cell-based, human; details: p-tau 0.5 μM plus ligand 5 μM, 24 h
[3] = system: spliced Xbp1 mRNA, BiP, ERdj4 expression in SH-SY5Y cells; assay: qRT-PCR of ER stress markers and UPR mediators in p-tau-treated cells; assay type: cell-based, human; details: p-tau 0.5 μM plus ligand 5 μM, 24 h
[4] = system: TNFα, IL1β, IRF3 expression in SH-SY5Y cells; assay: qRT-PCR of pro-inflammatory factors in p-tau-treated cells; assay type: cell-based, human; details: p-tau 0.5 μM plus ligand 5 μM, 24 h
[5] = system: Xbp1s, P58ipk, ATF4 expression in SH-SY5Y cells; assay: qRT-PCR of ER stress response induced by tunicamycin or thapsigargin; assay type: cell-based, human; details: 24 h
p-tau = p-tau (Homo sapiens, UniProt P10636); assay: Transmission electron microscopy of p-tau; details: p-tau 10 μM, 24 h incubation, 37 °C, Tris pH 7.4
Chain of p-tau (P10636 1-412 isoform P10636-7): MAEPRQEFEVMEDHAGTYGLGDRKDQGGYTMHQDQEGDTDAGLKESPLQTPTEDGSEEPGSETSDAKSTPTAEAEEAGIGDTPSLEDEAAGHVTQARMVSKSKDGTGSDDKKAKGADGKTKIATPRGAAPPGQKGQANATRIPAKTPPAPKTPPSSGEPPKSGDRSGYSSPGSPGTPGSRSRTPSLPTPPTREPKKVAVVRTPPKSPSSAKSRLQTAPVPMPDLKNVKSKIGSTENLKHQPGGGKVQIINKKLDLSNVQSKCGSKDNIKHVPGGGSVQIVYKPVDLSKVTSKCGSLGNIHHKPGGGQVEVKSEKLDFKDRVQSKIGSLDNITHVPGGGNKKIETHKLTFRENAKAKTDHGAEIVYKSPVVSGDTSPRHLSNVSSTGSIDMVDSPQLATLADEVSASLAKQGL

[6] = system: p-tau-treated SH-SY5Y cells; assay: Cell morphology by contrast microscopy; assay type: cell-based, human; details: p-tau 0.5 μM plus ligand 1 5 μM, 24 h
heparanase = details: previous report; cited from earlier work

Compound | relative viability [1] | cytotoxicity of the compound alone (SH-SY5Y cells) | expression of ATF4, CHOP, GADD34 and TRB3 [2] | expression of spliced Xbp1 mRNA, BiP and ERdj4 (p-tau-induced ER stress response/UPR) [3] | p-tau-induced inflammatory response (IL1β, TNFα, IRF3 expression) [4] | Tg-induced ER stress response (Xbp1s, P58ipk, ATF4) ([5]; Tg 0.5 μM plus ligand 1 5 μM) | Tm-induced ER stress response (Xbp1s, P58ipk, ATF4) ([5]; Tm 5 μg/mL plus ligand 1 5 μM) | morphology of p-tau (TEM) (p-tau) | cell density and morphology [6] | heparanase inhibition (heparanase)
COC(=O)[C@]12CCC(C)(C)C[C@H]1C1=CCC3[C@@]4(C)CC[C@H](O[C@@H]5O[C@H](COS(=O)(=O)O)[C@@H](O[C@@H]6O[C@H](C(=O)O)[C@@H](O[C@H]7O[C@H](COS(=O)(=O)O)[C@@H](O)[C@H](O)[C@H]7NS(=O)(=O)O)[C@H](O)[C@H]6O)[C@H](O)[C@H]5NS(=O)(=O)O)C(C)(C)C4CC[C@@]3(C)C1(C)CC2 (stereo partly drawn) [Compound 1, 3β-(2-N-Sulfo-2-deoxy-6-O-sulfo-α-D-glucopyranosyl-(1 → 4)-β-D-glucopyranosyluronate-(1 → 4)-2-N-sulfo-2-deoxy-6-O-sulfo-β-D-glucopyranosyloxy)-methyloleanolate] | around 0.6 | did not exhibit cytotoxicity | significantly lowered | strong protective effects | able to protect cells | failed to attenuate | failed to attenuate | reorganization of p-tau from an amorphous structure into more ordered clusters | remarkably recovered cell density and morphology | 
O=C(O)[C@H]1O[C@@H](O[C@H]2[C@H](O)[C@@H](NS(=O)(=O)O)[C@H](OCCNS(=O)(=O)O)O[C@@H]2COS(=O)(=O)O)[C@H](O)[C@@H](O)[C@@H]1O[C@H]1O[C@H](COS(=O)(=O)O)[C@@H](O)[C@H](O)[C@H]1NS(=O)(=O)O [Compound 2] | 0.3 | did not exhibit cytotoxicity | did not reduce | did not offer protection | did not offer protection |  |  |  |  | potent heparanase inhibitor
CN1CCc2cccc3c2[C@H]1Cc1ccc(O)c(O)c1-3 [apomorphine, reference compound] | 0.7 |  |  |  |  |  |  | reorganization of p-tau from an amorphous structure into more ordered clusters |  | 
COC(=O)[C@]12CCC(C)(C)C[C@H]1C1=CCC3[C@@]4(C)CC[C@H](O)C(C)(C)C4CC[C@@]3(C)C1(C)CC2 (stereo partly drawn) [OAME, oleanolic acid methyl ester, reference compound] |  | did not exhibit cytotoxicity |  |  |  |  |  |  |  | 
